Blank lines part the entries; values can stand above or below the compound they belong to. Active and inactive are the calls of the source. The rule behind the calls is not given here.
Key:
Homo sapiens [1] = species on record: Homo sapiens; assay: Inhibition of C-terminal biotin-tagged REV3L (1875 to 1895 residues) binding to REV3L (1846 to 1898 residues)/His-tagged REV7 R124A mutant complex (unknown origin) expressed in Escherichia coli BL21(DE3) […] by alphascreen assay
Homo sapiens [2] = species on record: Homo sapiens; assay: Destabilization of biotin-Avi-tagged REV3L (1846 to 1898 residues)/His-tagged REV7 R124A mutant complex (unknown origin) expressed in Escherichia coli BL21(DE3) incubated for 4 hrs by SYPRO orange dye based RT-PCR analysis
Summary of the method: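 His-REV7(R124A)/REV3L complex at 5 µM in 25 mM HEPES, 100 mM NaCl, pH 7.3 with SYPRO orange 1:2000. Compound at 500 µM final (10 mM DMSO stock) or DMSO, duplicate, 4 h at room temperature. Ramp 25 to 95 °C at 1 °C/min, ex 492/em 610 nm. Tm taken as inflection point of Boltzmann sigmoid fit.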

Homo sapiens [3] = species on record: Homo sapiens; assay: Binding affinity to biotin-Avi-tagged REV3L (1846 to 1898 residues)/His-tagged REV7 R124A mutant complex (unknown origin) expressed in Escherichia coli BL21(DE3) at 50 uM incubated for 20 hrs by pulldown assay
Summary of the method: (§1)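 Complex at 1 µM (biotin-AviTag-REV3L(1846–1898) co-expressed with His-REV7(R124A), Ni-purified) with 0.5% DMSO, compound (50 µM) or REV3L(1875–1895) peptide (5 µM) in 50 mM HEPES pH 7.4, 150 mM NaCl, 0.1% Tween 20. Shaken at 1500 rpm, 4 °C, 20 h. Streptavidin agarose then added for 4 h. Beads washed, heat-eluted, run on SDS gel, stained. Duplicates.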

Homo sapiens [4] = species on record: Homo sapiens; assay: Inhibition of C-terminal TAMRA-labeled REV3L (1875 to 1895 residues) binding to 5'-MBP-His8/3'-FLAG-tagged REV7 R124A mutant (unknown origin) expressed in Escherichia coli BL21(DE3) at 3 to 300 uM after 4 hrs by fluorescence polarization assay
Summary of the method: (§2)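 Compounds serially diluted from 10 mM DMSO stock. 4 h incubation, triplicate. Read at ex 555/em 632 nm, reported in mP. Controls: DMSO, and unlabeled REV3L peptides. Compound autofluorescence checked.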

HeLa [5] = assay: Potentiation of cisplatin-induced anticlonogenic activity in human HeLa cells at 75 uM after 24 hrs by crystal violet staining based assay; assay type: functional, cell-based
Summary of the method: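 HeLa cells at 450/well in 6-well plates, attached overnight. Cisplatin added at indicated concentrations; 24 h later, compound at 75 µM final or DMSO added for another 24 h. Medium then replaced and culture continued 6 days. Fixed in 3.7% formaldehyde, stained with 0.5% crystal violet, colonies over ~40 cells counted. Triplicate. Survival normalized to cisplatin-vehicle (0.9% NaCl) wells.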

[6] = Inhibition of C-terminal TAMRA-labeled REV3L (1875 to 1895 residues) binding to 5'-MBP-His8/3'-FLAG-tagged REV7 R124A mutant (unknown origin) expressed in Escherichia coli BL21(DE3) after 4 hrs by fluorescence polarization assay; design: species or system Homo sapiens; summary of the method: as §2
COS-7 = assay: Inhibition of REV7/REV3L protein interaction in African green monkey COS7 cells expressing ICL assessed as inhibition of ICL repair activity at 75 uM after 13 hrs by luciferase reporter gene assay; assay type: cell-based; settings: Chlorocebus aethiops
Summary of the method: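 COS7 cells at 80,000/well. Medium replaced after 5 h, then transfected with pGL-ICL (10 ng) or pGL4.50 (2.5 ng) plus pRL-TK, FuGENE 6. Cells trypsinized 5 h later and replated in quadruplicate with compound or DMSO. Dual firefly/Renilla luciferase read after 13 h. ICL plasmid signal normalized to non-ICL plasmid. Two-tailed unpaired t-test.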

[7] = test system: Mitotic spindle assembly checkpoint protein MAD2B (Homo sapiens), Q9UI95 [R124A]; assay: Binding affinity to 5'-MBP-His8/3'-FLAG-tagged REV7 R124A mutant (unknown origin) expressed in Escherichia coli BL21(DE3) at 200 uM by 1H waterLOGSY NMR method
HeLa [8] = assay: Cytotoxicity in human HeLa cells assessed as decrease in cell viability at 75 uM after 3 days by alamar blue assay; assay type: functional, cell-based
Summary of the method: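 HeLa cells at 1000/well, attached overnight, then given compound or DMSO in fresh medium, triplicate, for 3 days. alamarBlue added for 3 h, fluorescence read at ex 510/em 590 nm. Viability normalized to DMSO-treated cells.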

Homo sapiens [9] = species on record: Homo sapiens; assay: Binding affinity to biotin-Avi-tagged REV3L (1846 to 1898 residues)/His-tagged REV7 R124A mutant complex (unknown origin) expressed in Escherichia coli BL21(DE3) at 5 uM incubated for 20 hrs by pulldown assay; summary of the method: as §1

Mitotic spindle assembly checkpoint protein MAD2B (Homo sapiens), Q9UI95 [R124A], sequence (Q9UI95 whole entry R124A): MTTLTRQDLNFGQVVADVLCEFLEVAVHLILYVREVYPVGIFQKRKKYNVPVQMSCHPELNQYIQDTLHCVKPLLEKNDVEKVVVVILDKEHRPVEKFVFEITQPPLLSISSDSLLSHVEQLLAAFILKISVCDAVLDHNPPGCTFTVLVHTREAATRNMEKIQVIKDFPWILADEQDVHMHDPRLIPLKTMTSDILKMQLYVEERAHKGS

inhibition (Homo sapiens [1]): Active | Activity (Homo sapiens [2]): Active | Activity (Homo sapiens [3]): Active
SMILES: CC(=O)N1CCC(Cn2cnc3scc(-c4ccco4)c3c2=O)CC1

inhibition (Homo sapiens [4]): Active
SMILES: CC(=O)N1CCC(Cn2cnc3scc(-c4ccc(C(=O)N5CCOCC5)o4)c3c2=O)CC1

IC50 [6]: 78 µM | Activity [7]: Active
SMILES: CC(=O)N1CCC(Cn2cnc3scc(-c4ccc(C)o4)c3c2=O)CC1
Activity (HeLa [5]): Active | inhibition (COS-7): Active | Activity (HeLa [8]): Active

Activity (Homo sapiens [9]): Active
SMILES: CC[C@H](C)[C@H](NC(=O)[C@H](CCC(=O)O)NC(=O)[C@H](CCC(=O)O)NC(=O)[C@H](CCCNC(=N)N)NC(=O)[C@H](CO)NC(=O)[C@@H]1CCCN1C(=O)[C@@H]1CCCN1C(=O)[C@H](CO)NC(=O)[C@H](CCSC)NC(=O)[C@H](CC(C)C)NC(=O)[C@@H]1CCCN1C(=O)[C@H](CCCCN)NC(=O)[C@H](CC(C)C)NC(=O)[C@@H](NC(=O)[C@H](CC(N)=O)NC(=O)[C@H](C)N)[C@@H](C)CC)C(=O)N[C@@H](CCSC)C(=O)N[C@@H](C)C(=O)N[C@H](C(=O)N[C@@H](CC(C)C)C(=O)N[C@@H](CC(C)C)C(=O)O)[C@@H](C)O
